# High-throughput results as filed in PubChem BioAssay.
# NR1D1 modulator: modulates human Rev-erb alpha binding to DNA; AID 1259318; activity, % at 10 µM; Rev-erbα–FITC-DNA binding, fluorescence polarization, 90 min; P20393; 0.79% of 370,000 active;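 active = activity above about 14%, limit read from the data; passing the limit was not always enough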;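 also: 0% = DMSO wells with 35 nM protein and 100% = DMSO wells with 750 nM protein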
# Target sequence (P20393 whole entry, looked up): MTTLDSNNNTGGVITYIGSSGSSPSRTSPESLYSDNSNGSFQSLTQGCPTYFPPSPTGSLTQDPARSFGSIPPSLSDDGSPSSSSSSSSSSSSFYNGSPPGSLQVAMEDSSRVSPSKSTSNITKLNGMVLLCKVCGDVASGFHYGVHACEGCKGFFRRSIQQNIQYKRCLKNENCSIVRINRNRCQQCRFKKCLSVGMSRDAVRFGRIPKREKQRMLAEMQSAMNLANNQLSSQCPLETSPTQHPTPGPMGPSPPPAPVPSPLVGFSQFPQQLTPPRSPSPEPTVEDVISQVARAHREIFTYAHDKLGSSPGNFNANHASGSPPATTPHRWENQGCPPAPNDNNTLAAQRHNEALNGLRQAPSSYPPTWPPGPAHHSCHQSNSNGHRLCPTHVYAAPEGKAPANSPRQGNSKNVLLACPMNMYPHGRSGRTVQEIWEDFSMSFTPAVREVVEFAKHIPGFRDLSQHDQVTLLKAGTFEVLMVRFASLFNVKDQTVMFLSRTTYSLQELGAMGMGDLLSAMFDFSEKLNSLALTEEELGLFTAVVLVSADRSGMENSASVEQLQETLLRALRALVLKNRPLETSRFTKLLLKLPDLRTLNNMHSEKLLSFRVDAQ
# PG9 Ab binder: PG9 antibody binding by small molecule; inhibition, % at 6.7 µM; TR-FRET gp120-PG9 antibody binding; AID 624416; 0.43% of 360,000 active; in the data active = inhibition above about 8.5%
# NR2E3 ag-1: activates human photoreceptor nuclear receptor NR2E3. Q9Y5X4. 0.12% of 320,000 active. GST-NR2E3/biotin-RetCOR TR-FRET, 1536-well. inhibition of corepressor binding, % at 4.78 µM;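 active = percent inhibition above the cutoff of mean plus 3 SD of all tested compounds, set per screening campaign, cut at about 20% in these data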;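 also: 0% = DMSO wells and 100% = biotin wells as full block of FRET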
#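 System: GST-NR2E3 and biotin-RetCOR proteins; probe or stimulus: 7 nM biotin-RetCOR; doses: compound at 4.8 µM, single dose; schedule: Compound–protein incubation for 5 h at 4 °C; detection: time-resolved FRET; read-out: percent inhibition; controls: biotin wells as high control, 0.6% DMSO wells as low control; format: 1536-well plates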
# NR2E3 ag-2: human photoreceptor-specific nuclear receptor agonism | Q9Y5X4 | CHO-S Gal4-NCOR/VP16-NR2E3 two-hybrid, luciferase | inhibition of corepressor binding, % at 3.98 µM | 0.35% of 360,000 active | AID 602229;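 active = inhibition above the mean of all tested compounds plus 3 SD, cut at about 70% in these data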;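 also: 0% = DMSO with NR2E3 transfected cells and 100% = cells lacking NR2E3 construct; higher means lower luciferase signal from less NR2E3 corepressor binding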
# Neddylation inh: blocks human cullin neddylation; TR-FRET cullin neddylation, biochemical; 0.58% of 360,000 active; calls only at 25 µM; P61081+Q13564; in the data active = inhibition above about 36%
# NR2E3 ag conf: NR2E3 agonism confirmed in two-hybrid assay; inhibition, % at 3.98 µM; 51% of 2,300 active; shares compounds with NR2E3 ag-2; CHO-S mammalian two-hybrid NR2E3-NCOR, luciferase luminescence;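 active = average inhibition above a cutoff equal to the mean inhibition of all tested compounds plus one SD, cut at about 70% in these data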;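 also: 0% = DMSO in NR2E3 cells and 100% = DMSO in cells lacking NR2E3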
# VP16 counter: reduces GAL4-VP16 reporter signal in NR2E3 counterscreen | shares compounds with NR2E3 ag-2 | CHO-S GAL4-VP16 luciferase reporter, luminescence | inhibition, % at 3.98 µM | 29% of 2,300 active;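 active = mean inhibition above a cutoff equal to the average over all tested compounds plus one standard deviation, cut at about 70% in these data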;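 also: luciferase from a UAS reporter driven by GAL4-VP16 transactivation; 0% = DMSO with VP16-transfected cells and 100% = DMSO with cells lacking VP16; higher means less reporter light so more repression of VP16 activity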
# * = called active by the depositor; i = inactive; x = not tested or not shown. Sampled rows, rich in hits. Any-hit rate of the full collection: about 2%.
SMILES,NR1D1 modulator,PG9 Ab binder,NR2E3 ag-1,NR2E3 ag-2,Neddylation inh,NR2E3 ag conf,VP16 counter
Oc1ccc2[nH]cc(CCc3ccccc3)c2c1-c1ccccc1,3,x,x,x,x,x,x
COc1ccc(-c2nc3c(c(=O)[nH]c(=O)n3Cc3ccccc3)n2Cc2ccccc2)cc1,9,-3,2,5,i,x,x
Cc1ccc(NC(=O)C2CCN(S(=O)(=O)c3ccc(N4CCCC4=O)cc3)CC2)cc1Cl,0,0,-4,107*,i,99*,91*
Cc1ccc(S(=O)(=O)N2[C@@H](c3ccc(Cl)c(Cl)c3)C(C(=O)O)=C[C@H]2CC2CCCC2)cc1,-4,1,x,88*,i,82*,47
Cc1ccc(-c2ccc(S(=O)(=O)Nc3cccnc3)cc2)cc1,2,-2,2,65,i,84*,69
Cc1cc(C(=O)COC(=O)c2ccccc2O)c(C)n1CC1CCCO1 (centres undefined),3,-2,0,95*,i,89*,80*
Cc1cc(C)n(CCNC(=O)c2cc(COc3ccc4ncccc4c3)on2)n1,4,-1,4,30,i,x,x
O=[N+]([O-])c1ccc(O)c(C2CCCCC2)c1,-2,0,x,99*,i,99*,92*
O=C(NC1CCCC1)c1nc(-c2c(F)cccc2F)oc1-c1ccccc1,-3,-1,x,x,i,x,x
CC(C)(C)C(=O)Nc1ccc(Sc2ccc([N+](=O)[O-])cc2)cc1,-1,1,-2,53,i,78*,54
c1cc(-c2ccc(N3CCOCC3)cc2)n2ccnc2c1,-5,0,x,-44,x,x,x
CCC(C)N(C(=O)CSc1nc(-c2cccs2)nc2ccccc12)C1CCS(=O)(=O)C1 (centres undefined),2,-2,x,27,i,x,x
CCOC(=O)Cc1nc(N2CCN(Cc3cccc4c3OCO4)CC2)c2c(C)c(C(=O)OCC)sc2n1,5,x,x,x,x,x,x
NC(=S)N=Nc1c(O)n(CCCl)c2ccc(Cl)cc12,-2,-3,5,50,i,33,7
O=C(NC(=S)N(CCc1ccccc1)CCc1ccccc1)c1ccco1,-3,-3,-2,67,i,-20,19
Cc1cc(C(=O)NNc2ccc(Cl)cc2)no1,3,-1,1,64,i,34,6
COc1ccccc1CNS(=O)(=O)c1ccc(-c2cnc(C3CC3)o2)cc1,3,-1,2,53,i,29,41
COc1cc(/C=C(\C#N)C(=O)Nc2ccccc2F)ccc1OCCN1CCOCC1,0,-2,0,-30,i,x,x
CC(C)Nc1ccc(Nc2ccnc3cc4ccccc4cc23)cc1,-11,-14,-5,-24,i,x,x
Cc1ccc(N2CCN(S(=O)(=O)c3c(C)nc4scc(C)n4c3=O)CC2)c(C)c1,8,-2,0,49,i,4,4
NS(=O)(=O)c1cccc(NC(=O)c2cccc(N3C(=O)c4ccccc4C3=O)c2)c1,1,0,x,-5,i,x,x
Cn1c(O)c(/C=N/NC(=O)c2cc3ccccc3cc2O)c2ccccc21,6,-1,2,-49,x,x,x
COc1ccc(NC(=O)CSc2cccc3cccnc23)c(OC)c1,1,-3,1,-26,i,x,x
c1ccc(OC2CCCCC2N2CCOCC2)cc1 (centres undefined),-1,2,x,-23,i,x,x
OC[C@H]1OC([S-])[C@H](O)[C@@H](O)[C@@H]1O.[Au+] (some centres undefined),-30,x,x,x,x,x,x
SMILES,NR1D1 modulator,PG9 Ab binder,NR2E3 ag-1,NR2E3 ag-2,Neddylation inh,NR2E3 ag conf,VP16 counter
O=C(CNC(=O)c1ccccc1Br)N/N=C/c1cc(Br)ccc1O,2,-2,-1,-8,i,x,x
COc1cccc(NS(=O)(=O)c2ccc3c(c2)CCN3C(C)=O)c1,-7,-1,-1,67,i,62,59
COc1ccc(NS(=O)(=O)c2ccc(-c3cnc(C4CC4)o3)cc2)cc1OC,6,-2,0,104*,i,94*,85*
O=S(=O)(O)OC[C@H]1O[C@@](COS(=O)(=O)O)(O[C@H]2O[C@H](COS(=O)(=O)O)[C@@H](OS(=O)(=O)O)[C@H](OS(=O)(=O)O)[C@H]2OS(=O)(=O)O)[C@@H](OS(=O)(=O)O)[C@@H]1OS(=O)(=O)O,-3,x,x,x,x,x,x
CCc1ccccc1Nc1nn2c(=O)c3ccc(C(=O)NCc4ccccn4)cc3nc2s1,10,2,2,71*,i,76*,34
COc1ccccc1CC(=O)N1CCN(c2cccc(C(F)(F)F)c2)CC1,-2,-1,2,50,i,94*,71*
Cc1ccc(C(=O)OCC(=O)c2cc(C)n(CC3CCCO3)c2C)cc1 (centres undefined),-5,-1,-3,-26,i,x,x
O=C(c1cc2nc(-c3ccc(F)cc3)cc(C(F)(F)F)n2n1)N1CCCCC1c1cccnc1 (centres undefined),-6,0,0,52,i,88*,66
Cc1ccc(S(=O)(=O)NCC2CCCO2)cc1 (centres undefined),5,-4,-2,13,i,x,x
Cc1sc2ncnc(NCCc3ccc(S(N)(=O)=O)cc3)c2c1C,5,0,2,89*,i,94*,77*
CCOC(=O)C(=CNc1cc(C)nn1-c1ccc(C)cc1)C(=O)OCC,5,2,3,-44,i,x,x
CO[C@H]1O[C@H](CO)[C@H](O[C@@H]2OC(C(=O)O)[C@@H](O[C@H]3O[C@H](COS(=O)(=O)O)[C@H](O[C@@H]4OC(C(=O)O)[C@@H](O[C@H]5O[C@H](CO)[C@H](O[C@@H]6OC(C(=O)O)[C@@H](O[C@H]7O[C@H](COS(=O)(=O)O)[C@H](O[C@@H]8OC(C(=O)O)=C[C@H](O)C8OS(=O)(=O)O)[C@H](O)[C@H]7NC(C)=O)[C@H](O)[C@H]6O)[C@H](O)[C@H]5NC(C)=O)[C@H](O)[C@H]4O)[C@H](O)[C@H]3NC(C)=O)[C@H](O)[C@H]2O)[C@H](O)[C@H]1NC(C)=O (some centres undefined),-4,x,x,x,x,x,x
CC(O)(c1ccccc1)c1ccc2ccccc2n1 (centres undefined),10,0,x,-3,i,x,x
COc1ccc(NS(=O)(=O)c2ccc(N3CCCC3)c(N)c2)cc1,2,-3,-1,89*,i,77*,72*
FC(F)(F)c1ccccc1-n1c(-c2ccco2)n[nH]c1=S,-2,1,0,63,i,20,3
CCCc1nc2c(=O)n(C)c(=O)nc-2n(C)n1,-27,-1,x,104*,i,101*,86*
CN(C)c1cc(-c2ccc(Cl)cc2)oc(=O)c1Cl,-4,-2,2,-3,i,x,x
COC(/C(=N/O)c1ccc(Cl)cc1)c1ccccc1 (centres undefined),5,1,3,59,i,83*,58
